Experiments:
[1] = tested on: Mycobacterium tuberculosis; assay: Antitubercular activity against Mycobacterium tuberculosis H37Rv by MABA assay; format: functional
How it was run: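 Actives re-tested at lower concentrations against H37Rv (ATCC 27294) in BACTEC 12B medium by Microplate Alamar Blue Assay. MIC taken as lowest concentration giving […] fluorescence reduction versus controls; rifampin reference.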

[2] = tested on: Mycobacterium tuberculosis; assay: Antitubercular activity against Mycobacterium tuberculosis H37Rv at 6.25 ug/mL by MABA assay; format: functional; conditions: read-out: GI
How it was run: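 Primary screen against M. tuberculosis H37Rv (ATCC 27294) in BACTEC 12B medium by broth microdilution Microplate Alamar Blue Assay; fluorescent compounds run instead in BACTEC 460 radiometric system. Compounds above 95% inhibition counted active.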

Staphylococcus aureus = assay: Antibacterial activity against Staphylococcus aureus at 50 to 100 uM after 24 hrs by well diffusion method; format: functional
How it was run: (§1)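 Nutrient agar plates with 10 mm wells cut by cork borer; 24-h subcultured bacteria swabbed on. Compounds dissolved in chloroform, 50 to 100 μM added to wells, gentamycin as standard. Incubated 24 h at 24–28 °C; inhibition zone diameter measured and converted to percent inhibition.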

Escherichia coli = assay: Antibacterial activity against Escherichia coli at 50 to 100 uM after 24 hrs by well diffusion method; format: functional; how it was run: as §1
Pseudomonas aeruginosa = assay: Antibacterial activity against Pseudomonas aeruginosa at 50 to 100 uM after 24 hrs by well diffusion method; format: functional; how it was run: as §1
Salmonella typhi = assay: Antibacterial activity against Salmonella typhi at 50 to 100 uM after 24 hrs by well diffusion method; format: functional, Salmonella enterica subsp. enterica serovar Typhi; parameters: unit not given here; how it was run: as §1
[3] = Cytotoxicity against Vero-C1008 cells at 6.25 to 50 ug/mL by neutral red uptake assay; format: cell-based; conditions: chlorocebus sabaeus
How it was run: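 Vero-C-1008 cells exposed to 6.25 to 50 μg/mL compound; viability read by neutral red uptake.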

SMILES | MIC [1] | inhibition of growth at 6.25 µg/mL [2] [%] | inhibition zone (Staphylococcus aureus) [mm] | inhibition zone (Escherichia coli) [mm] | inhibition zone (Pseudomonas aeruginosa) [mm] | Inhibition (Salmonella typhi) | Activity [3]
N#CCSc1nnc(Cc2csc(NC(=O)CCl)n2)n1NC(=O)c1ccc(Cl)cc1 | 3.13 µM | 96 | 24 | 26 | 28 | 16 | Non-toxic
O=C(CCl)Nc1nc(Cc2nnc(S)n2NC(=O)c2ccc(Cl)cc2)cs1 | 6.25 µM | 96 | 20 | 18 | 20 | 14 | Non-toxic
O=C(O)CCNc1nc(Cc2nnc(SCC(=O)N/N=C/c3ccccc3)n2NC(=O)c2cccc([N+](=O)[O-])c2)cs1 | 1.56 µM | 96 | 30 | 26 | 32 | 27 | Non-toxic
N#CCSc1nnc(Cc2csc(NCCC(=O)O)n2)n1NC(=O)c1ccc(Cl)cc1 | 3.13 µM | 100 | 30 | 21 | 29 | 25 | Non-toxic
CC(=O)Nc1nc(Cc2nnc(SCC(=O)N/N=C/c3ccccc3)n2NC(=O)c2cccc([N+](=O)[O-])c2)cs1 | 0.78 µM | 100 | 30 | 24 | 31 | 26 | Non-toxic
COC(=O)CSc1nnc(Cc2csc(NC(C)=O)n2)n1NC(=O)c1cccc([N+](=O)[O-])c1 | < 6.25 µg/mL | – | 24 | 20 | 22 | 18 | Non-toxic
CC(=O)NNC(=O)CSc1nnc(Cc2csc(NCCC(=O)O)n2)n1NC(=O)c1ccc(Cl)cc1 | < 6.25 µg/mL | – | 20 | 26 | 21 | 18 | Non-toxic
O=C(CSc1nnc(Cc2csc(NC(=O)c3ccccc3)n2)n1NC(=O)c1ccc(Cl)cc1)NNC(=O)c1ccccc1 | < 6.25 µg/mL | – | 19 | 18 | 24 | 18 | Non-toxic
CC(=O)NNC(=O)CSc1nnc(Cc2csc(NC(C)=O)n2)n1NC(=O)c1ccc(Cl)cc1 | < 6.25 µg/mL | – | 27 | 20 | 19 | 23 | Non-toxic
CC(=O)Nc1nc(Cc2nnc(SCC(=O)NNC(=O)CCl)n2NC(=O)c2ccc(Cl)cc2)cs1 | < 6.25 µg/mL | – | 25 | 18 | 20 | 20 | Non-toxic
Nn1c(S)nnc1CSc1nnc(Cc2csc(NCCC(=O)O)n2)n1NC(=O)c1ccc(Cl)cc1 | < 6.25 µg/mL | – | 21 | 19 | 24 | 23 | Non-toxic
CC(=O)NNC(=O)CSc1nnc(Cc2csc(NCCC(=O)O)n2)n1NC(=O)c1cccc([N+](=O)[O-])c1 | < 6.25 µg/mL | – | 24 | 14 | 10 | 14 | Non-toxic
O=C(CCl)NNC(=O)CSc1nnc(Cc2csc(NC(=O)c3ccccc3)n2)n1NC(=O)c1ccc(Cl)cc1 | < 6.25 µg/mL | – | 26 | 19 | 23 | 22 | Non-toxic
Nn1c(S)nnc1Cc1csc(NCCC(=O)O)n1 | < 6.25 µg/mL | – | 25 | 20 | 22 | 16 | Non-toxic
CC(=O)NNC(=O)CSc1nnc(Cc2csc(NC(=O)c3ccccc3)n2)n1NC(=O)c1cccc([N+](=O)[O-])c1 | < 6.25 µg/mL | – | 20 | 14 | 18 | 12 | Non-toxic
O=C(CCl)NNC(=O)CSc1nnc(Cc2csc(NC(=O)c3ccccc3)n2)n1NC(=O)c1cccc([N+](=O)[O-])c1 | < 6.25 µg/mL | – | 14 | 18 | 11 | 12 | Non-toxic
O=C(CCl)Nc1nc(Cc2nnc(SCSc3nnc(Cc4csc(NC(=O)CCl)n4)n3NC(=O)c3ccc(Cl)cc3)n2NC(=O)c2ccc(Cl)cc2)cs1 | < 6.25 µg/mL | – | 23 | 29 | 28 | 18 | Non-toxic

SMILES | MIC [1] | inhibition of growth at 6.25 µg/mL [2] [%] | inhibition zone (Staphylococcus aureus) [mm] | inhibition zone (Escherichia coli) [mm] | inhibition zone (Pseudomonas aeruginosa) [mm] | Inhibition (Salmonella typhi) | Activity [3]
NNC(=O)CSc1nnc(Cc2csc(NCCC(=O)O)n2)n1NC(=O)c1cccc([N+](=O)[O-])c1 | < 6.25 µg/mL | – | 24 | 16 | 28 | 21 | Non-toxic
O=C(Nc1nc(Cc2nnc(SCSc3nnc(Cc4csc(NC(=O)c5ccccc5)n4)n3NC(=O)c3cccc([N+](=O)[O-])c3)n2NC(=O)c2cccc([N+](=O)[O-])c2)cs1)c1ccccc1 | < 6.25 µg/mL | – | 26 | 24 | 24 | 19 | Non-toxic
Nn1c(S)nnc1CSc1nnc(Cc2csc(NCCC(=O)O)n2)n1NC(=O)c1cccc([N+](=O)[O-])c1 | < 6.25 µg/mL | – | 26 | 17 | 28 | 18 | Non-toxic
CC(=O)Nc1nc(Cc2nnc(SCC(=O)NNC(=O)c3ccccc3)n2NC(=O)c2ccc(Cl)cc2)cs1 | < 6.25 µg/mL | – | 28 | 20 | 22 | 17 | Non-toxic
CC(=O)NNC(=O)CSc1nnc(Cc2csc(NC(=O)CCl)n2)n1NC(=O)c1ccc(Cl)cc1 | < 6.25 µg/mL | – | 25 | 24 | 21 | 22 | Non-toxic
Nn1c(S)nnc1CSc1nnc(Cc2csc(NC(=O)c3ccccc3)n2)n1NC(=O)c1cccc([N+](=O)[O-])c1 | < 6.25 µg/mL | – | 24 | 20 | 27 | 19 | Non-toxic
Nn1c(S)nnc1CSc1nnc(Cc2csc(NC(=O)c3ccccc3)n2)n1NC(=O)c1ccc(Cl)cc1 | < 6.25 µg/mL | – | 26 | 20 | 19 | 19 | Non-toxic
CC(=O)NNC(=O)CSc1nnc(Cc2csc(NC(=O)CCl)n2)n1NC(=O)c1cccc([N+](=O)[O-])c1 | < 6.25 µg/mL | – | 27 | 18 | 24 | 24 | Non-toxic
CC(=O)Nc1nc(Cc2nnc(SCC(=O)NNC(=O)CCl)n2NC(=O)c2cccc([N+](=O)[O-])c2)cs1 | < 6.25 µg/mL | – | 12 | 18 | 18 | 14 | Non-toxic
NNC(=O)CSc1nnc(Cc2csc(NCCC(=O)O)n2)n1NC(=O)c1ccc(Cl)cc1 | < 6.25 µg/mL | – | 23 | 18 | 26 | 22 | Non-toxic
O=C(O)CCNc1nc(Cc2nnc(SCC(=O)NNC(=O)CCl)n2NC(=O)c2cccc([N+](=O)[O-])c2)cs1 | < 6.25 µg/mL | – | 24 | 24 | 26 | 24 | Non-toxic
COC(=O)CSc1nnc(Cc2csc(NC(C)=O)n2)n1NC(=O)c1ccc(Cl)cc1 | < 6.25 µg/mL | – | 20 | 10 | 16 | 10 | Non-toxic
CC(=O)Nc1nc(Cc2nnc(SCC#N)n2NC(=O)c2cccc([N+](=O)[O-])c2)cs1 | < 6.25 µg/mL | – | 22 | 20 | 26 | 21 | Non-toxic
CC(=O)Nc1nc(Cc2nnc(SCc3nnc(S)n3N)n2NC(=O)c2cccc([N+](=O)[O-])c2)cs1 | < 6.25 µg/mL | – | 18 | 21 | 13 | 18 | Non-toxic
COC(=O)CSc1nnc(Cc2csc(NC(=O)CCl)n2)n1NC(=O)c1ccc(Cl)cc1 | < 6.25 µg/mL | – | 18 | 10 | 16 | 12 | Non-toxic
O=C(CCl)Nc1nc(Cc2nnc(SCSc3nnc(Cc4csc(NC(=O)CCl)n4)n3NC(=O)c3cccc([N+](=O)[O-])c3)n2NC(=O)c2cccc([N+](=O)[O-])c2)cs1 | < 6.25 µg/mL | – | 18 | 27 | 30 | 24 | Non-toxic

From ChEMBL document CHEMBL1148007, “Synthesis of new S-derivatives of clubbed triazolyl thiazole as anti-Mycobacterium tuberculosis agents” (Bioorg Med Chem, 2007)
